# Only some compounds are listed: those with a hit (about 3.1% of all), similar ones and a draw of the others.
# OX1R antag-1 – OX1R (human) antagonism | OX1R-expressing cells, FRET antagonist read-out | 330,000 tested, 1.8% active | inhibition, % at 6.6 µM | O43613; in the data active = inhibition mostly above about 38%, no sharp cut-off; inactive = mostly below about 40%;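 note: 0% = agonist challenge alone and 100% = reference antagonist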
# Target sequence (O43613 whole entry, looked up): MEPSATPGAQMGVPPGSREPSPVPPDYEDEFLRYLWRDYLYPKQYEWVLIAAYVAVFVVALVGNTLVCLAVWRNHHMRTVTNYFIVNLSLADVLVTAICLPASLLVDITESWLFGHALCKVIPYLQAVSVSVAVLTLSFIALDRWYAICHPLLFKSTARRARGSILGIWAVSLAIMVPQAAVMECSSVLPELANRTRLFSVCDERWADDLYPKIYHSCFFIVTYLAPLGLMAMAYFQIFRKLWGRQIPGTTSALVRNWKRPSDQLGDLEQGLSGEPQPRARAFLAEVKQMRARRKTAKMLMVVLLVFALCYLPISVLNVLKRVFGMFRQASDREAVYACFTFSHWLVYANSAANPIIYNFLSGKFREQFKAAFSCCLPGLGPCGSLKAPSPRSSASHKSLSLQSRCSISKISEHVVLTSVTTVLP
# GPR7 antag – human neuropeptides B/W receptor 1 antagonism | 290,000 tested, 1.1% active | P48145 | inhibition, % at 4.4 µM | AID 1861 | GPR7-expressing cells, fluorescence antagonist assay; in the data active = inhibition above about 16%, passing the limit was not always enough;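 note: cells stimulated with the agonist NPW; 0% = agonist with vehicle and 100% = vehicle without agonist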
# CHO parental Ca – counter-screen for OX1R antagonists: effect in parental CHO cells; parental CHO-K1, ATP-induced calcium, Fluo-8 fluorescence; inhibition, % at 5.6 µM; 330,000 tested, 0.63% active; AID 463079;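 active = inhibition above that plate's mean sample inhibition plus 3 SD, cut at about 26% in these data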;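 note: 0% = ATP-challenged DMSO wells and 100% = DMSO wells without ATP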
#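 Material: parental CHO cells / Compound: single nominal dose of 5.6 µM per compound / Signal: Fluo-8 fluorescence / Replicates: singlicate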
# OX1R antag-2 – blocks the human orexin 1 receptor. O43613. CHO/OX1R cells, Fluo-8 calcium fluorescence, orexin A. inhibition, % at 5 µM. 330,000 tested, 0.43% active. AID 434989;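 active = inhibition above its plate's threshold, mean inhibition of all tested compounds on the plate plus 3 SD, cut at about 37% in these data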;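 note: 0% = orexin A challenge wells and 100% = SB-334867-A antagonist wells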
# GalR3 antag – human GalR3 antagonism; inhibition, % at 3 µM; O60755; HEK293 GalR3-CNG cAMP membrane potential fluorescence; galR3 body fused to GalR1 C-terminus; 360,000 tested, 0.44% active;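 active = inhibition above the screen-wide average plus 3 SD, cut at about 13% in these data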;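 note: forskolin and galanin both at EC90 stimulate the cells; cAMP rise reported by CNG channel membrane potential dye signal; 0% = forskolin plus galanin with DMSO and 100% = forskolin alone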
# * hit, by the source's call; nt = no result given.
SMILES,OX1R antag-1,GPR7 antag,CHO parental Ca,OX1R antag-2,GalR3 antag
COc1ccc(-c2nnc(SC(C(=O)c3c[nH]c4ccccc34)c3ccccc3)n2N)cc1OC (stereo not given),2.0,-2.6,-4.1,-1.1,1.0
COc1ccc(S(=O)(=O)N2CCOC2CNC(=O)C(=O)NCCc2ccc(S(N)(=O)=O)cc2)cc1 (stereo not given),5.2,-3.9,72.4*,-18.4,nt
COc1cc(F)ccc1CN1CCC(C(=O)Nc2ccc(Oc3ccccc3)nc2)CC1,4.2,5.6,-12.1,-13.8,-11.2
COc1ccc(CC(=O)N/N=C(\C)CC(=O)Nc2ccc(N(C)C)cc2)cc1,17.9,-5.8,-7.0,-13.4,-3.4
O=C(CNC(=O)c1cc(Cl)cc([N+](=O)[O-])c1)NC1CC1,47.8*,nt,-5.2,-0.4,-2.6
COc1cc(C(=O)OC(C)C(=O)Nc2ccc3c(c2)OCO3)ccc1OCc1c(C)noc1C (stereo not given),13.2,-0.7,-15.8,-23.6,-5.9
COc1ccc(-c2cc(=Nc3c(C)n(C)n(-c4ccccc4)c3=O)c3ccccc3o2)cc1,54.9*,0.5,-9.9,-12.2,-3.1
CCCCN1C(=O)C2(NNc3ccccc3O2)c2ccccc21 (stereo not given),3.0,10.1,31.3,36.9*,-7.1
COc1ccccc1NS(=O)(=O)c1c(C)nc2sccn2c1=O,7.3,2.8,-2.2,-11.8,-4.9
C=CCN1C(=O)c2n[nH]c(COC)c2C1c1ccc(F)cc1 (stereo not given),nt,nt,nt,nt,-6.3
CNS(=O)(=O)c1cc(S(=O)(=O)NC)c2cccc3c2c1NC3=O,65.7*,-7.7,7.0,-4.6,-2.1
CCOCCCn1c(=NC(C)=O)c(C#N)cc2c(=O)n3ccccc3nc21,40.2*,-2.3,0.8,1.4,-2.0
COc1c(C)cc(C(=O)C2CCCN(C(=O)c3ccc4[nH]ccc4c3)C2)cc1C (stereo not given),75.0*,-6.4,-18.6,-10.9,-1.7
N=c1c(C(=O)NCc2ccc3c(c2)OCO3)cc2c(=O)n3ccccc3nc2n1CC1CCCO1 (stereo not given),68.7*,21.6,-19.5,-30.9,0.9
CNc1ncc(Cc2ccccc2)s1,2.9,16.2,-0.3,2.0,3.9
CCCCNC(=S)NNC(=O)c1cc(-c2ccncc2)nc2ccccc12,-9.3,-16.2,-15.8,-28.4,-6.2
Cc1ccc(C2c3c(-c4ccccc4O)n[nH]c3C(=O)N2Cc2ccncc2)cc1 (stereo not given),19.3,19.8*,-14.2,-36.1,-4.4
O=C(CSc1ccc(-c2cccc([N+](=O)[O-])c2)nn1)N1CCCC1,71.8*,2.2,-14.9,-15.6,-1.9
COc1ccc(NC(=O)CSc2nnnn2C)cc1,-3.1,-11.2,-8.7,-13.6,-5.9
CCc1nnc(N/N=C/c2ccc(N3CCC(C)CC3)c([N+](=O)[O-])c2)n1N,59.9*,-12.4,-9.3,-1.9,-3.3
CCC(C)NS(=O)(=O)c1ccc(NC(=O)c2cccs2)cc1 (stereo not given),27.6,-6.9,2.2,6.5,-4.7
Cc1ccccc1CSCCNC(=O)CSCc1ccc([N+](=O)[O-])cc1,15.9,9.5,1.3,-3.9,-7.1
CC1(C(=O)O)CCN1C(=O)COc1ccc(Cl)cc1 (stereo not given),nt,nt,nt,nt,-7.3
Cc1c(C(=O)c2ccc([N+](=O)[O-])cc2)c(=O)n(C)c(=O)n1C,73.8*,-13.0,-6.2,-8.9,-1.3
COC(=O)CNC(=O)c1c(-c2c(Cl)cccc2Cl)noc1C,15.9,-6.7,-5.8,-17.6,-7.8
SMILES,OX1R antag-1,GPR7 antag,CHO parental Ca,OX1R antag-2,GalR3 antag
Cc1noc(C)c1COC(=O)c1ccc(F)c(S(=O)(=O)N2CCCCC2)c1,5.3,-7.2,-9.1,-34.5,0.1
COC(=O)c1c(C)[nH]c(C(=O)C(C)OC(=O)C2CC(=O)N(CCc3ccccc3)C2)c1C (stereo not given),8.6,nt,-18.4,-15.1,0.0
CCOC(=O)c1ccc(NC(=O)CCc2nc(-c3ccc(Cl)cc3)no2)cc1,18.1,1.4,46.5*,45.1*,-3.0
O=C(c1cc(COc2cccc(C(F)(F)F)c2)on1)N1CCC(Oc2cccnc2)CC1,6.1,14.7,38.7*,11.4,-3.4
Nc1nnc(SCc2cn3cc(Cl)ccc3n2)s1,4.1,-4.1,-9.5,-17.4,-0.6
Cc1nc(NC(=O)c2ccccc2)sc1-c1csc(NCc2ccco2)n1,52.9*,-12.0,-5.1,4.0,nt
CC1CCC2(CC1)NC(=O)N(CC(=O)Nc1ccc(N3CCOCC3)cc1)C2=O (stereo not given),6.7,-1.5,71.3*,6.4,-5.7
Cc1ccc2nc(C(O)C(O)c3nc4ccc(C)cc4[nH]3)[nH]c2c1 (stereo not given),-14.4,-3.5,-26.6,-24.2,-3.0
COc1ccc(-c2sc3cc(OC)c(OC)cc3c2-c2ccc(O)cc2)cc1,38.3*,nt,-3.6,40.3,1.5
CCCn1c(=O)c2sccc2n2c(CCCC(=O)NCC3CCCO3)nnc12 (stereo not given),16.7,-2.0,-9.3,4.7,-5.5
O=C(NCCN1CCN(c2ccc([N+](=O)[O-])cc2)CC1)NCc1ccccc1,33.6*,-0.6,0.7,-11.6,-8.6
Cc1nn(CC(C)C)c(Cl)c1C(=O)N(C)CC(=O)Nc1ccc(Cl)cc1,nt,nt,nt,nt,-4.8
CC(=O)N1CCN(C(=O)c2ccc3c(c2)S(=O)(=O)c2ccccc2C3=O)CC1,69.2*,-2.7,-13.7,-10.6,-7.7
Nc1ncc(Br)cc1S(=O)(=O)Nc1cc(C(F)(F)F)cc(C(F)(F)F)c1,84.9*,20.1,25.1,24.6,-6.0
CCn1c(SCC(=O)c2ccc3ccccc3c2)nnc1-c1ccco1,73.6*,-6.6,-8.9,-3.4,-5.9
CCCN(CC(=O)Nc1ccccc1OC)C(=O)c1ccc(S(=O)(=O)Nc2ccccc2)cc1,70.3*,nt,0.9,15.9,-3.7
Cc1cc(C)c(N=C2CCCN2Cc2ccccc2)c(C#N)c1,29.4,5.5,40.1*,8.0,-8.3
Cc1nc2ccc([N+](=O)[O-])cc2c(=O)n1Cc1ccc(Br)cc1,21.7,22.1,2.1,-1.9,-9.8
N#C/C(=N\Nc1ccc(Cl)cc1)C(N)=S,49.5*,11.1,17.6,20.8,-7.0
COc1ccccc1C(CNc1ncccc1[N+](=O)[O-])N(C)C (stereo not given),67.2*,3.9,-12.7,-12.3,-2.8
C=CCn1c(SCC(=O)Nc2cccc(S(N)(=O)=O)c2)nc2sc(C)c(C)c2c1=O,32.6*,nt,9.7,2.2,-6.8
COc1ccc(C)cc1NC(=O)C1CCN(S(=O)(=O)c2ccc3c(c2)C(C)(C)C(=O)N3C)CC1,6.5,-10.1,-22.3,-40.5,-0.4
Cn1c(=O)c2c(nc(NCc3ccc4c(c3)OCO4)n2Cc2ccccc2)n(C)c1=O,27.4,3.7,-6.2,-11.7,-1.2
O=C(Nc1cccc(F)c1)C1CCN(C(=O)c2ccco2)CC1,9.5,-3.9,0.7,-8.5,-8.6
O=C(N/N=C/c1cccc(Cl)c1)C(c1ccncc1)N1CCOCC1 (stereo not given),15.2,-3.6,-3.9,-3.6,-3.6
CCOC(=O)/C(=C\c1ccc(N2CCC(c3ccccc3)=N2)cc1)C(C)=O,nt,nt,nt,nt,-4.2
O=C(NN1CCOCC1)c1cnn2c(C(F)F)cc(-c3ccccc3)nc12,39.6*,-3.8,-18.1,-14.7,-7.0
CC(=O)c1cccc(NC(=O)CCS(=O)(=O)c2cccc3nonc23)c1,57.8*,-4.7,-2.6,-10.9,-4.1
